Results from different studies.
Compare with care: the assays were run in different laboratories.
Read-out: enzyme activity
Mode: inhibitor
BRAF: Serine/threonine-protein kinase B-raf (BRAF, Homo sapiens, UniProt P15056)
BRAF V600E: Serine/threonine-protein kinase B-raf (BRAF, Homo sapiens, UniProt P15056, V600E)

| target | assay | setting | inhibition [%] | SMILES |
| --- | --- | --- | --- | --- |
| BRAF |  | 1 µM | 2 | CN1CC(Oc2cnc(C#N)cc2-c2ccn3nc(NC(=O)C4CC4)cc3c2)C1 |
| BRAF V600E |  | 10 µM | 2 | CS(=O)(=O)Nc1cccc(-c2csc(NC(=O)CSc3nc4nccnc4c(=O)n3CCc3ccccc3)n2)c1 |
| BRAF | FRET | 10 µM | 1 | CN(C)C1CCN(CC#Cc2nn(C3CCCC3)c3nc(NCc4ccccc4)ncc23)C1 (centres unmarked) |
| BRAF | radiometric | 50 nM | 12.9 | Cn1cncc1C1=CN(c2ncnc3[nH]cnc23)CCS1 |
| BRAF V600E |  | 0.1 µM | 5 | COc1cc(-c2cc(-c3ccc(N4CCNCC4)cc3)cnc2N)cc(OC)c1OC |
| BRAF V600E | ATP luminescence | 10 nM | 29 | Cc1ccc(N=Nc2sc(NN=C(CS(=O)(=O)c3ccccc3)c3ccc(C)cc3)nc2C)cc1 |
| BRAF |  | 0.1 µM | 18 | COc1cc2nccc(Oc3ccc(NC(=O)c4c5n(n(-c6ccc(F)cc6)c4=O)CCCC5)cc3)c2cc1OC |
| BRAF V600E | ATP luminescence | 1 µM | 79 | Cc1ccc(C(CS(=O)(=O)c2ccccc2)=NN=C2N=C(c3ccc(Br)cc3)CS2)cc1 |
| BRAF |  | 10 µM | 9 | O=C(CSc1nc2nccnc2c(=O)n1CCc1ccccc1)Nc1nccs1 |
| BRAF |  | 1 µM | 7 | COc1cc2ncnc(Nc3ccc(Oc4ccccc4)cc3C)c2cc1OC |
| BRAF V600E | ATP luminescence | 10 µM | 83 | Cc1ccc(C(CS(=O)(=O)c2ccccc2)=NNC2=NC(=O)C(=NNc3ccc(Cl)cc3)S2)cc1 |
